Assay results taken from ChEMBL document CHEMBL1158546, “Discovery of novel and potent leukotriene B4 receptor antagonists. Part 1” (J Med Chem, 2010).
≈ marks a conversion by molar mass, not a printed value. Each block holds one molecule with its values, some of them ahead of it. Calls of active or inactive are those of the source. The rule behind the calls is not given here.

Key:
Cytochrome P450 2C19 = Cytochrome P450 2C19 (Homo sapiens, UniProt P33261); assay: Inhibition of CYP2C19 fluorescence method; format: ADME
Chain of Cytochrome P450 2C19 (P33261 whole entry): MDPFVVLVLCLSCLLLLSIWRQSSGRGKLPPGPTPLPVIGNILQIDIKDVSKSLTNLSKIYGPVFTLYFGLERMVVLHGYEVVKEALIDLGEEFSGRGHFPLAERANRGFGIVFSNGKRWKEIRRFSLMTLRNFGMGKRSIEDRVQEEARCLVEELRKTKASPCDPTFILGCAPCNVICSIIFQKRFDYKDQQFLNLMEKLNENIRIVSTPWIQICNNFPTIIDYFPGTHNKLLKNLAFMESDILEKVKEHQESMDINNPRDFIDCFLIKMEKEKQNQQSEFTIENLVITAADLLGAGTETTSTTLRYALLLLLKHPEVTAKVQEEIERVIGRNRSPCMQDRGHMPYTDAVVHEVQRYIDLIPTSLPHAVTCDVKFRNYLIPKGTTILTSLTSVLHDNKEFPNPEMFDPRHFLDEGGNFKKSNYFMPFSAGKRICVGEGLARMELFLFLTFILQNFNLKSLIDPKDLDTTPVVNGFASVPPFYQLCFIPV
Method in brief: (§1)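 Cytochrome P450 high-throughput panel (1A2, 2D6, 2C9, 2C19, 3A4) using fluorogenic substrates; IC50 reported.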

[1] = target: T1, Leukotriene B4 receptor 2 (Homo sapiens, UniProt Q9NPC1); assay: Antagonist activity at FLAG-tagged human BLT2 receptor expressed in HEK293 cells assessed as inhibition of LTB4-stimulated calcium mobilization preincubated for 10 mins before LTB4 challenge; format: functional, cell-based
T1 sequence (Q9NPC1 whole entry): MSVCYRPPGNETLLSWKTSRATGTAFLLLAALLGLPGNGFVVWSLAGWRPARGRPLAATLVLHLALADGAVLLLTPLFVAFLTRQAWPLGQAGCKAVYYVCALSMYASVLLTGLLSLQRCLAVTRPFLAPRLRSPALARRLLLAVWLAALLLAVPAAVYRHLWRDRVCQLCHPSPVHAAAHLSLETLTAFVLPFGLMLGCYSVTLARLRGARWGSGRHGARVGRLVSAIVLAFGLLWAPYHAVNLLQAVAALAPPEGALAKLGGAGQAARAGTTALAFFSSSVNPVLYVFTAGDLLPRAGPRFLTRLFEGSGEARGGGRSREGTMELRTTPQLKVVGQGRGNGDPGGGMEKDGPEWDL

[2] = Solubility of compound in small intestinal contents in the fasted state at pH 6.5; format: ADME
Method in brief: (§2)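 Solubility measured in simulated intestinal fluid at pH 5.0 (fed) or pH 6.5 (fasted), reported in μg/mL.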

[3] = target: T2, Voltage-gated inwardly rectifying potassium channel KCNH2 (Homo sapiens, UniProt Q12809); assay: Inhibition of human ERG expressed in CHO cells assessed as reduction of current amplitude
T2 sequence (Q12809 whole entry): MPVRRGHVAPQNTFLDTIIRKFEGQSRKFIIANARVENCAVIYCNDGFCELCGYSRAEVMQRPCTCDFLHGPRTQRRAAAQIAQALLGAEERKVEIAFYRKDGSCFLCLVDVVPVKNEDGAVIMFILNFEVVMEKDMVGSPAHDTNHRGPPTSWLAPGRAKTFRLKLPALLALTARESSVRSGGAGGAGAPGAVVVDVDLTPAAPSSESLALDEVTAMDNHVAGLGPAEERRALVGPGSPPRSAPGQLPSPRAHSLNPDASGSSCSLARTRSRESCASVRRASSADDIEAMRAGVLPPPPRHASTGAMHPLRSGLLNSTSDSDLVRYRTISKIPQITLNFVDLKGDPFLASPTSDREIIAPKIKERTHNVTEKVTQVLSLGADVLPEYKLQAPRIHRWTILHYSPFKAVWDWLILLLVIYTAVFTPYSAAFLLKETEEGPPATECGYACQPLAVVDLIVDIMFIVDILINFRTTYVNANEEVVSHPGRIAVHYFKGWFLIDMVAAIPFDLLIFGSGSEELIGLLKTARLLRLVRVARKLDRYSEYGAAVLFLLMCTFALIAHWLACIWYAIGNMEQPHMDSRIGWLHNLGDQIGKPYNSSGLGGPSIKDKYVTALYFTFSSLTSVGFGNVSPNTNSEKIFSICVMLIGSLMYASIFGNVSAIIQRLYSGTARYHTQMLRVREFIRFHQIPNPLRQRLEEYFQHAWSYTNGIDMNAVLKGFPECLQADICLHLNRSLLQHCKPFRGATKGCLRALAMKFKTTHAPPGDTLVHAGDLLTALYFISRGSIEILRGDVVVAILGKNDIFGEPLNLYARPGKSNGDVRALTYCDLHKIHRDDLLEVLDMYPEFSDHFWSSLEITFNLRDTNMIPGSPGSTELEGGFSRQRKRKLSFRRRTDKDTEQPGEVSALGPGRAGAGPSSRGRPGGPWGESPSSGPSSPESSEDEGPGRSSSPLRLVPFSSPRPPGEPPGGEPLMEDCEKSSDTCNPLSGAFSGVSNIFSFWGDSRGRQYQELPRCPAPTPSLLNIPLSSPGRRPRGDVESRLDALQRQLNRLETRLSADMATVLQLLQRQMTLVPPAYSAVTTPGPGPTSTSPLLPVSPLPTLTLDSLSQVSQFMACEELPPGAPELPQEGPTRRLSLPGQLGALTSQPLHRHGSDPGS

[4] = Lipophilicity, log D of compound at pH 7.4; details: buffer
[5] = Solubility of compound in small intestinal contents in the fed state at pH 5; format: ADME; method in brief: as §2
Cytochrome P450 2C9 [6] = target: T3, Cytochrome P450 2C9 (Homo sapiens, UniProt P11712); assay: Inhibition of CYP2C9 fluorescence method; format: ADME
T3 sequence (P11712 whole entry): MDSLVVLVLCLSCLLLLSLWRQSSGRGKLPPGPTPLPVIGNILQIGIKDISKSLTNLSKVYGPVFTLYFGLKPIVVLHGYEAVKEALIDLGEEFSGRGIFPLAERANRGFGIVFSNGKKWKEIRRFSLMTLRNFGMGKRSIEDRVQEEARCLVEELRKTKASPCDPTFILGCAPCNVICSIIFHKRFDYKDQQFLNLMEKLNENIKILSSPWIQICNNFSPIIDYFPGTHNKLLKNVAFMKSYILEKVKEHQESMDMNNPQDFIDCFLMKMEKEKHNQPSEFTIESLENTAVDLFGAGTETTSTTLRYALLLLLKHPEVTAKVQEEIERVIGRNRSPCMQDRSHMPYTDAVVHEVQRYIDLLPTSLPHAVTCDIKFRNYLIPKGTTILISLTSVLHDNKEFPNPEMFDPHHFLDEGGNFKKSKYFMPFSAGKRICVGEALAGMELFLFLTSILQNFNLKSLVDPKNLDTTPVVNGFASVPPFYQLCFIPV

Cytochrome P450 1A2 = target: T4, Cytochrome P450 1A2 (Homo sapiens, UniProt P05177); assay: Inhibition of CYP1A2 by fluorescence method; format: ADME; method in brief: as §1
T4 sequence (P05177 whole entry): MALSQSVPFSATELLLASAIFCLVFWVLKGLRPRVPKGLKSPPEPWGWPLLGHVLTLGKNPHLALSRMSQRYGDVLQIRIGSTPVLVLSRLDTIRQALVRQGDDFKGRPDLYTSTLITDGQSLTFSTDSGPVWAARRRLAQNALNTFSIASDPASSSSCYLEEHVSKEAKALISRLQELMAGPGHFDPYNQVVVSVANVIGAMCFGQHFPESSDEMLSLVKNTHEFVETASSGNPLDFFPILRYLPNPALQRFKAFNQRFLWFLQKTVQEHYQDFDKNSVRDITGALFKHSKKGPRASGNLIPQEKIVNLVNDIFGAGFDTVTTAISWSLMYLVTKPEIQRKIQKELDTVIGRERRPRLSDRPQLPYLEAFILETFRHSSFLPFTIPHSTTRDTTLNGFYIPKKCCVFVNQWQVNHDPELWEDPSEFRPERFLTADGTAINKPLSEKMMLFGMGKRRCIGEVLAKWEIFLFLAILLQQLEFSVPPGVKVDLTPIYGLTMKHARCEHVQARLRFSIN

[7] = target: T5, Leukotriene B4 receptor 1 (Homo sapiens, UniProt Q15722); assay: Antagonist activity at BLT1 receptor expressed in human HL60 cells assessed as inhibition of LTB4-stimulated calcium flux after 30 mins; format: functional, cell-based, HL-60; details: read-out: IC50
T5 sequence (Q15722 whole entry): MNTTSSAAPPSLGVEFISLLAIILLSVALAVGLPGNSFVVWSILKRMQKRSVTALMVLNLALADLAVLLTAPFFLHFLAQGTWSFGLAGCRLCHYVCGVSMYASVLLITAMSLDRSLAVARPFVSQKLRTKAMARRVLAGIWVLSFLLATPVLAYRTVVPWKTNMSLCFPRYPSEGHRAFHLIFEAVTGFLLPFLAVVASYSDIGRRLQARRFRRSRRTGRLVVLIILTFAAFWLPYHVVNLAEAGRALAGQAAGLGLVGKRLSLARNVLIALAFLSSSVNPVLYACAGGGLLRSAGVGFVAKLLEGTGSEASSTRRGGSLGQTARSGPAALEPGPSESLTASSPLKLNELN
Method in brief: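 HL-60 cells grown in RPMI-1640 with 20% FBS were plated at 2.0 × 10^5 cells/ml with 1 μM retinoic acid. They were dye-loaded in HBSS/20 mM HEPES/5 mM probenecid (0.05% BSA in the replacement buffer) for 1 h at 37 C. Compound (5 × 10^-11 to 3 × 10^-6 M final) was added for 30 min at room temperature, then 0.5 μM LTB4. Fluorescence was read every 1.5 s for 100 s and peak increase scored as % inhibition versus DMSO control.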

Cytochrome P450 2C9 [8] = target: T3, Cytochrome P450 2C9; assay: Inhibition of CYP2C9 by LC/MS method; format: ADME
[9] = target: T2, Voltage-gated inwardly rectifying potassium channel KCNH2; assay: Inhibition of human ERG expressed in CHO cells at 3 uM assessed as reduction of current amplitude
[10] = target: T5, Leukotriene B4 receptor 1; assay: Antagonist activity at FLAG-tagged human BLT1 receptor expressed in HEK293 cells assessed as inhibition of LTB4-stimulated calcium mobilization preincubated for 10 mins before LTB4 challenge; format: functional, cell-based
Cytochrome P450 3A4 = Cytochrome P450 3A4 (Homo sapiens, UniProt P08684); assay: Inhibition of CYP3A4 fluorescence method; format: ADME
Chain of Cytochrome P450 3A4 (P08684 whole entry): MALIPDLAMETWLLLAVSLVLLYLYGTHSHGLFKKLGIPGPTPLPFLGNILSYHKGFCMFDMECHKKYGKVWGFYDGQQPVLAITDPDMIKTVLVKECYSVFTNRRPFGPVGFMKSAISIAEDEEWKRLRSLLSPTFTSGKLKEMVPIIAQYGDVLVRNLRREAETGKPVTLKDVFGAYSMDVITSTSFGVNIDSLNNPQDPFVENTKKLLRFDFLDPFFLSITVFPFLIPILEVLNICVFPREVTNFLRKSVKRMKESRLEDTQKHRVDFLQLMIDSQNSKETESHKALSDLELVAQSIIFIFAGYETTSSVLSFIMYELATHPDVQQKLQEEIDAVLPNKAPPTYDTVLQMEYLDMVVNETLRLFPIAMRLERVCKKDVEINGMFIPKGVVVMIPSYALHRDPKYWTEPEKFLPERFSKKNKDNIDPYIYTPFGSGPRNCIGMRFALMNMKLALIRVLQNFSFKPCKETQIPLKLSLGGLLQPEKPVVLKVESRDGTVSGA
Method in brief: (§3)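 High-throughput CYP panel covering 1A2, 2D6, 2C9, 2C19 and 3A4, using fluorogenic substrates. IC50 was determined in μM.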

Cytochrome P450 2D6 = Cytochrome P450 2D6 (Homo sapiens, UniProt P10635); assay: Inhibition of CYP2D6 fluorescence method; format: ADME; method in brief: as §3
Chain of Cytochrome P450 2D6 (P10635 whole entry): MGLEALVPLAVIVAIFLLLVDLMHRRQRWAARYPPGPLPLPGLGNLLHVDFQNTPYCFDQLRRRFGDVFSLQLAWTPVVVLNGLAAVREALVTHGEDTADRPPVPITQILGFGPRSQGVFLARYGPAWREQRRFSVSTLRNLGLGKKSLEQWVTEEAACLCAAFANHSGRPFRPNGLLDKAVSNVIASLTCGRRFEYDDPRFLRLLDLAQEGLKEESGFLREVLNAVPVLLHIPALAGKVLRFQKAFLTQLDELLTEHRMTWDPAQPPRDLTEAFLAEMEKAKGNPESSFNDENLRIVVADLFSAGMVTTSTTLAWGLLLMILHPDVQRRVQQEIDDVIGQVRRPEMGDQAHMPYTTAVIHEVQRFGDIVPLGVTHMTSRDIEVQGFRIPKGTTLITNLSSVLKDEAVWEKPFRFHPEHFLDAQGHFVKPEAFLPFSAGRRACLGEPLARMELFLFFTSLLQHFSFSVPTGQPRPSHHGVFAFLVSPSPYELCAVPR

Neutrophil = assay: Inhibition of LTB4-stimulated human neutrophils migration after 30 mins by using CyQuant GR fluorescent dye; format: functional, cell-based; details: Homo sapiens, Neutrophil, 0.5 h; read-out: IC50
Method in brief: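 Human blood neutrophils (95-97% pure, isolated over Lympholyte-poly) at 5 × 10^6 cells/mL were preincubated with compound (3 × 10^-12 to 1 × 10^-6 M final) for 30 min at 37 C. Migration toward 100 ng/mL LTB4 across a polycarbonate membrane ran 90 min at 37 C. Migrated cells were lysed with CyQuant GR and read at 480/520 nm. IC50 was taken from a sigmoidal fit of % inhibition.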

[11] = Tmax in Sprague-Dawley rat at 10 mg/kg, po; format: ADME, organism-based; parameters: dose 10 mg/kg, route oral; details: in vivo
Method in brief: (§4)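 Rat single-dose PK, n = 3, with oral dosing at 10 mg/kg and intravenous dosing at 2.5 or 5 mg/kg.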

Cavia porcellus = assay: Antiinflammatory activity against LTB4-evoked eosinophilic pulmonary inflammation in Hartley guinea pig at 10 mg/kg, po after 1 hr treated before LTB4 challenge; format: functional, organism-based; parameters: dose 10 mg/kg
Method in brief: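 Male Hartley guinea pigs (250-350 g) were dosed orally with 10 mg/kg in 2% Klucel LF/0.1% Tween-80. One hour later they were exposed to 10 μg/mL LTB4 aerosol for 20 min. BAL (3 × 5 mL HBSS) was done 2 h after challenge under pentobarbital. Cells were counted, and differentials of at least 300 cells were taken on Wright-stained cytospins. Analysis by two-way ANOVA/Bonferroni; 4-20 animals per group.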

[12] = Volume of distribution at steady state in Sprague-Dawley rat at 2.5 mg/kg, iv; format: ADME, organism-based; parameters: dose 2.5 mg/kg, route intravenous; details: in vivo, read-out: Vdss
[13] = Clearance in Sprague-Dawley rat at 2.5 mg/kg, iv; format: ADME, organism-based; parameters: dose 2.5 mg/kg, route intravenous; details: in vivo
[14] = Half life in Sprague-Dawley rat at 2.5 mg/kg, iv; format: ADME, organism-based; parameters: dose 2.5 mg/kg, route intravenous; details: in vivo
[15] = Half life in Sprague-Dawley rat at 10 mg/kg, po; format: ADME, organism-based; parameters: dose 10 mg/kg, route oral; details: in vivo; method in brief: as §4
[16] = Cmax in Sprague-Dawley rat at 10 mg/kg, po; format: ADME, organism-based; parameters: dose 10 mg/kg, route oral; details: in vivo; method in brief: as §4
Cynomolgus monkey = assay: Antiinflammatory activity against ascaris suum antigen-evoked increase in neutrophils at bronchoalveolar lavage in cynomolgus monkey at 10 mg/kg, po after 1 hr treated before LTB4 challenge; format: functional, organism-based; parameters: dose 10 mg/kg; details: Macaca fascicularis, in the assay text read “before Ascaris suum antigen challenge” for “before LTB4 challenge”
Method in brief: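 Male cynomolgus monkeys (4-10 kg) naturally hypersensitive to Ascaris suum had baseline BAL 24 h before challenge. They were dosed orally with 10 mg/kg in 15% Labrasol in PEG. One hour later, under ketamine/xylazine, they received antigen aerosol for 90 s by endotracheal tube. BAL neutrophil percentage came from 300-cell LeukoStat differentials, with hemocytometer totals. Analysis by two-way ANOVA/Bonferroni; 3-21 animals per group.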

[17] = Oral bioavailability in Sprague-Dawley rat at 10 mg/kg, po; format: ADME, organism-based; details: in vivo; method in brief: as §4

IC50 (Cytochrome P450 2C19): > 7500 nM | IC50 [1]: 628 nM | solubility [2]: 27.3 µg/mL (≈ 47 µM) | logD [4]: 0.7 | solubility [5]: 338 µg/mL (≈ 582 µM) | IC50 (Cytochrome P450 2C9 [6]): > 50000 nM | IC50 (Cytochrome P450 1A2): > 7500 nM | IC50 [7]: 0.21 nM | IC50 (Cytochrome P450 2C9 [8]): > 12500 nM | IC50 [10]: 38.5 nM | IC50 (Cytochrome P450 3A4): > 7500 nM | IC50 (Cytochrome P450 2D6): > 7500 nM
Compound: O=C(O)CCCOc1cccc(CCCCCCOc2cc(-c3ccccc3)cc(-c3ccccc3)c2)c1CCC(=O)O
IC50 [3]: > 3000 nM | INH [9]: Not Active

IC50 [7]: 8.5 nM
Compound: O=C(O)CCCOc1cccc(CCCCCCOc2cc(-c3ccc(F)cc3)cc(-c3ccc(F)cc3)c2)c1CCC(=O)O

IC50 (Cytochrome P450 2C19): > 7500 nM | solubility [2]: 27.1 µg/mL (≈ 42.2 µM) | logD [4]: 2.44 | solubility [5]: 38.1 µg/mL (≈ 59.3 µM) | IC50 (Cytochrome P450 2C9 [6]): 7600 nM | IC50 (Neutrophil): 7.67 nM | IC50 (Cytochrome P450 1A2): > 7500 nM | IC50 [7]: 0.61 nM | IC50 (Cytochrome P450 3A4): > 7500 nM | IC50 (Cytochrome P450 2D6): > 7500 nM
Compound: O=C(O)CCCOc1cccc(CCCCCCOc2cc(-c3ccc4c(c3)OCO4)cc(-c3ccccc3F)c2)c1CCC(=O)O
INH [9]: Not Active

IC50 [7]: 0.2 nM
Compound: O=C(O)CCCOc1cccc(CCCCCCOc2cc(-c3ccncc3)cc(-c3ccsc3)c2)c1CCC(=O)O

IC50 [7]: 0.57 nM
Compound: O=C(O)CCCOc1cccc(CCCCCCOc2cc(-c3ccsc3)cc(-c3ccnc(Cl)c3)c2)c1CCC(=O)O

IC50 (Neutrophil): 0.2 nM | IC50 [7]: 0.36 nM
Compound: O=C(O)CCCOc1cccc(CCCCCCOc2cc(-c3ccccc3)cc(-c3ccsc3)c2)c1CCC(=O)O

IC50 [7]: 140 nM
Compound: O=C(O)CCCOc1cccc(CCCCCCOc2cc(-c3ccc4c(c3)OCCO4)cc(-c3ccc4c(c3)OCCO4)c2)c1CCC(=O)O

IC50 [7]: 60.2 nM
Compound: O=C(O)CCCOc1cccc(CCCCCCOc2cc(-c3ccc(F)cc3)cc(-c3ccc4c(c3)OCCO4)c2)c1CCC(=O)O

IC50 [7]: 5.39 nM
Compound: O=C(O)CCCOc1cccc(CCCCCCOc2cc(-c3ccc4c(c3)OCO4)cc(-c3ccc4c(c3)OCO4)c2)c1CCC(=O)O

IC50 (Cytochrome P450 2C19): > 7500 nM | Tmax [11]: 2.3 h | IC50 [1]: 3060 nM | solubility [2]: 16.5 µg/mL (≈ 28.4 µM) | Vd [12]: 0.3 L/kg | clearance [13]: 7.53 mL/min/kg | half-life [14]: 2.1 h | half-life [15]: 2.9 h | solubility [5]: 27.7 µg/mL (≈ 47.6 µM) | Cmax [16]: 2110 nM | IC50 (Cytochrome P450 2C9 [6]): > 12500 nM | IC50 (Neutrophil): 1.8 nM | IC50 (Cytochrome P450 1A2): > 7500 nM | IC50 [7]: 0.48 nM | bioavailability [17]: 28% | IC50 [10]: 205 nM | IC50 (Cytochrome P450 3A4): > 7500 nM | IC50 (Cytochrome P450 2D6): > 7500 nM
Compound: O=C(O)CCCOc1cccc(CCCCCCOc2cc(-c3ccccc3)cc(-c3ccccc3)n2)c1CCC(=O)O
Activity (Cavia porcellus): Active | IC50 [3]: > 3000 nM | Activity (Cynomolgus monkey): Active | INH [9]: Not Active

IC50 (Neutrophil): 20 nM | IC50 [7]: 0.39 nM
Compound: O=C(O)CCCOc1cccc(CCCCCCOc2cc(-c3cncnc3)cc(-c3ccsc3)c2)c1CCC(=O)O
